Compound activity deposited in PubChem BioAssay by The Scripps Research Institute Molecular Screening Center.
Only some compounds are listed: those with a hit (about 4.5% of all), similar ones and a draw of the others.
GPR7 antagonist: GPR7 receptor antagonists, primary screen, cell-based, fluorescence, single concentration; Neuropeptides B/W receptor type 1 (Homo sapiens), P48145; GPR7-expressing cells, fluorescence antagonist assay; inhibition, % at 4.4 µM; actives 1.1% (n = 290,000); in the data active = inhibition above about 16%, passing the limit was not always enough;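 note: cells stimulated with the agonist NPW; 0% = agonist with vehicle and 100% = vehicle without agonist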
Target sequence (P48145 whole entry, looked up): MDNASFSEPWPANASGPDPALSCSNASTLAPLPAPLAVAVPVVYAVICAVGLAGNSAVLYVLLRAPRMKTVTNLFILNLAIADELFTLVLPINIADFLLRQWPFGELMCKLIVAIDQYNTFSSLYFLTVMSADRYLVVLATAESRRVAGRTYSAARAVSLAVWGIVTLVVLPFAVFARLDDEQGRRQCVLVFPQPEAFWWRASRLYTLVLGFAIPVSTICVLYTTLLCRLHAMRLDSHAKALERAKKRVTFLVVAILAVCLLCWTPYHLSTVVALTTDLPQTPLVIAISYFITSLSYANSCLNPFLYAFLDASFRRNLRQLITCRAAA
OX1R antag-1: antagonists of human orexin 1 receptor (OX1R). inhibition, % at 6.6 µM. OX1R-expressing cells, FRET antagonist read-out. AID 485270, 2010. actives 1.8% (n = 330,000). Orexin/Hypocretin receptor type 1 (Homo sapiens), O43613; in the data active = inhibition mostly above about 38%, no sharp cut-off; inactive = mostly below about 40%;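 note: 0% = agonist challenge alone and 100% = reference antagonist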
Target sequence (O43613 whole entry, looked up): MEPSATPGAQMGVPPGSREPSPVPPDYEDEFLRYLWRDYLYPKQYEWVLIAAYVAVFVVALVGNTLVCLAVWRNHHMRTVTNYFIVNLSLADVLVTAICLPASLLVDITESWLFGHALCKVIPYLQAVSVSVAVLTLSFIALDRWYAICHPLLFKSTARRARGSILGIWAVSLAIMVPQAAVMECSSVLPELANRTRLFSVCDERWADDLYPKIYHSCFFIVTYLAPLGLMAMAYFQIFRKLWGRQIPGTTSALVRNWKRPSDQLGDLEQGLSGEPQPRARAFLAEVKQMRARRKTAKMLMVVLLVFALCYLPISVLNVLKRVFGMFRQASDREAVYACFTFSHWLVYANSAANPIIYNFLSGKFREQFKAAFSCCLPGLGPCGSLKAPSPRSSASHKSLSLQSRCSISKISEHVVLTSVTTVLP
CHO parental Ca: ATP-evoked calcium signal inhibitors, parental CHO, primary screen, counter-screen for OX1R antagonist project, cell-based, fluorescence, Fluo-8 calcium dye; parental CHO-K1, ATP-induced calcium, Fluo-8 fluorescence; inhibition, % at 5.6 µM; actives 0.63% (n = 330,000); AID 463079, 2010;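 active = inhibition above that plate's mean sample inhibition plus 3 SD, cut at about 26% in these data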;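 note: 0% = ATP-challenged DMSO wells and 100% = DMSO wells without ATP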
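Test system: parental CHO cells; detection: calcium-sensitive Fluo-8 fluorescence; evaluation: percent inhibition of calcium signal; also added: ATP as calcium-mobilizing challenge; repeats: one well per compound; control set: ATP-challenged DMSO wells low, unchallenged DMSO wells high; compound: single nominal dose of 5.6 µM per compound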
OX1R antag-2: OX1R (HCRTR1) antagonists, primary screen, fluorescence, CHO/OX1R cells, Fluo-8 calcium, orexin A. Orexin/Hypocretin receptor type 1 (Homo sapiens), O43613. inhibition, % at 5 µM. actives 0.43% (n = 330,000). Fluo-8 calcium fluorescence;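 active = inhibition above its plate's threshold, mean inhibition of all tested compounds on the plate plus 3 SD, cut at about 37% in these data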;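 note: 0% = orexin A challenge wells and 100% = SB-334867-A antagonist wells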
TAAR1 antag: human TAAR1 antagonists, primary screen, Fluo-8 calcium fluorescence, CHO RD-HGA16 cells; Trace amine-associated receptor 1 (Homo sapiens), Q96RJ0; AID 624466, 2012; inhibition, % at 3 µM; actives 1.5% (n = 360,000); antagonist;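 active = inhibition above a per-plate cutoff, the mean inhibition of test compounds on that plate plus 3 SD, cut at about 49% in these data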;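 note: 0% = DMSO plus EC80 beta-PEA response and 100% = DMSO alone without agonist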
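Test system: RD-HGA16 CHO cells with stable hTAAR1 and Gα16 / Probe or stimulus: EC80 β-phenethylamine stimulus / Times: seeding 17-24 h prior, 75-min 37 °C, 30-min RT dye loading / Detection: Fluo-8 calcium-sensitive fluorescence / Read-out basis: % inhibition scaled between DMSO and EC80 PEA controls / Repeats: singlicate, one well per test compound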
TAAR1 agonist: human TAAR1 agonists, primary screen, Fluo-8 calcium fluorescence, CHO RD-HGA16 cells | Trace amine-associated receptor 1 (Homo sapiens), Q96RJ0 | vehicle wells 0%, saturating PEA agonist 100% | activation, % at 3 µM | actives 0.99% (n = 360,000) | AID 624467, 2012;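 active = activation above the mean activation of all test compounds in the run plus 3 SD, cut at about 38% in these data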
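Signal – calcium-sensitive Fluo-8 signal, excitation 470-495, emission 515-575 nm · System – RD-HGA16 (CHO) cells co-expressing Gα16 and hTAAR1 · Incubation – 17-24 h seeding, 75 min 37 °C dye, 30 min RT · Compound dosing – 3 µM single concentration · Repeats – no replicates (n 1)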
* marks the source's active call; other numbers are inactive results; . = not tested or not shown.

SMILES | GPR7 antagonist | OX1R antag-1 | CHO parental Ca | OX1R antag-2 | TAAR1 antag | TAAR1 agonist
O=C(NN=Cc1ccc(N(CCCl)CCCl)cc1)c1cccnc1 | . | . | . | . | 11.6 | 3.4
CCCCCSc1cc(OC)c(CCN)cc1OC | 15.3 | 2.2 | -5.9 | -11.3 | 1.9 | 40.5*
CC(=O)Nc1ccccc1C(=O)OCc1ccc(C(=O)c2ccccc2)cc1 | 6.3 | 19.8 | 13.2 | 23.6 | 37.8 | 7.5
COc1ccccc1NP1(=O)OCC(C)([N+](=O)[O-])CO1 (configuration not stated) | . | . | . | . | -21.6 | 1.7
CC1CCOC(=O)C=CC=CC(=O)OC2CC3OC4C5OC5(C)C(O)CC4(COC(=O)C1O)C2(C)C31CO1 (configuration not stated) | . | . | . | . | 6.2 | 1.1
CCOc1cc2c(cc1OCC)-n1cccc1C(c1ccc(F)cc1)NC2 (configuration not stated) | -1.2 | 5.9 | -9.1 | -20.5 | 1.1 | 11.2
Fc1ccc(C2=CCN(C(c3cccs3)c3nnnn3CCc3ccccc3)CC2)cc1 (configuration not stated) | -4.2 | 17.6 | -14.8 | -13.1 | 1.8 | 4.3
NCCc1c(Cc2ccccc2)[nH]c2ccccc12 | . | 8.6 | -15.4 | -25.1 | -11.6 | 5.3
CC1=CC2OC3CC4OC(=O)C=CC=CC(=O)OCCC(C)C(O)C(=O)OCC2(CC1)C4(C)C31CO1 (configuration not stated) | . | . | . | . | 89.2* | 27.8
NC(N)=N/N=C/c1ccc(N(c2ccccc2)c2ccccc2)cc1 | -12.5 | 12.9 | 25.0 | 29.4 | 12.2 | 77.2*
CCOC(=O)c1ccc(NC(=O)c2c(O)[nH]c(=O)[nH]c2=O)cc1 | 48.0* | -6.5 | -7.8 | -11.1 | 7.5 | 14.0
O=c1[nH]c2ccccc2n1C1CCN(C(c2nnnn2C2CCCC2)C2CC2)CC1 (configuration not stated) | . | . | . | . | 39.7 | 25.8
CNCC(O)c1cccc(OC(=O)c2ccccc2C)c1 (configuration not stated) | 23.5* | -9.7 | -27.0 | -26.8 | -3.9 | 11.6
C[C@]12C=CC(=O)C=C1CC[C@@H]1[C@@H]2CC[C@]2(C)C(=O)CC[C@@H]12 | . | . | . | . | 10.3 | 1.2
O=c1[nH]c2ccccc2n1C1CCN(C(c2nnnn2C2CCCCC2)C2CC2)CC1 (configuration not stated) | . | . | . | . | 52.0* | 58.1*
C[N+]1=C(/C=C/Nc2ccccc2)C(C)(C)c2ccccc21 | -0.1 | 6.5 | 44.5 | 21.5 | 15.9 | 1.4
CN1CCN(c2c(F)cc([N+](=O)[O-])c(N)c2Br)CC1 | -1.5 | 51.9* | -9.5 | -4.8 | 4.9 | 0.5
CCCC[C@@H](C)C[C@@H](C)C(=O)N(C)[C@@H](CC(C)C)C(=O)N[C@H](C(=O)N(C)[C@H](C(=O)N1C[C@@H](O)C[C@H]1C(=O)N1C(=O)C=C[C@@H]1C)C(C)C)C(C)OC(C)=O (some centres not stated) | . | 52.5* | -23.9 | -22.2 | . | .
CCOc1ccc(NC(=O)c2c(O)[nH]c(=O)[nH]c2=O)cc1 | . | 25.1 | -0.5 | -7.9 | -3.3 | 0.4
CCNc1cc(N2CCN(C)CC2)ccc1[N+](=O)[O-] | -1.7 | 50.6* | -12.2 | -14.8 | -15.9 | 3.9
Cc1ccc(Cn2nc(C(=O)Nc3ccc(Br)cc3)cc2C)cc1 | 31.1 | 33.4 | 50.0* | -3.3 | -17.3 | 0.8
CCOC(=O)[C@]1(C#N)[C@@H]2C=CC(C(C)=O)=CN2[C@@H](C(N)=O)[C@@H]1c1ccsc1 | 4.1 | 28.5 | -20.7 | -11.2 | 3.6 | 12.4
CN(C)c1ccc(/C=C/[N+](=O)[O-])cc1 | 19.3* | 58.3* | 5.8 | 14.3 | 2.4 | 40.1*
C=C(C)C(Cc1c(OC)ccc(C(=O)/C=C/c2ccc(O)cc2)c1O)OO (configuration not stated) | . | 7.6 | -2.4 | 8.4 | 53.7* | 7.0
C[C@H](CO)N1C[C@H](C)[C@@H](CN(C)C(=O)Oc2ccc3ccccc3c2)OCc2cnnn2CCCC1=O | . | . | . | . | -3.4 | -1.1
SMILES | GPR7 antagonist | OX1R antag-1 | CHO parental Ca | OX1R antag-2 | TAAR1 antag | TAAR1 agonist
O=C(CSC1c2ccccc2-c2ccccc21)N/N=C/c1ccccc1C(=O)O | -12.6 | 53.6* | 4.9 | -1.0 | 1.4 | 7.4
CCC(C)(C)n1nnnc1C(c1cccs1)N1CC=C(c2ccc(F)cc2)CC1 (configuration not stated) | -5.3 | 19.9 | 45.7* | -1.8 | 25.4 | 9.5
Cc1cccc(C#N)c1 | . | 0.8 | -0.6 | -9.3 | -7.1 | 0.4
CC(=O)C1=C(C)OC2=C(C(=O)CCC2)[C@@]12C(=O)N(C)c1ccccc12 | . | . | . | . | -0.9 | 3.2
Cn1c(O)c(/C=C2/C=CC=N2)c(=O)[nH]c1=O | -10.5 | 49.6* | -14.3 | 3.5 | 10.1 | -0.6
CSCCC(c1nnnn1C1CCCCC1)N1CCC(n2c(=O)[nH]c3ccccc32)CC1 (configuration not stated) | . | . | . | . | 62.3* | 19.6
CCOC(=O)C1(c2ccccc2)CCN(CCC(=O)Nc2ccc(OC)cc2)CC1 | . | . | . | . | -15.6 | 4.6
CC(=O)c1ccc(OCC(=O)N2CCCC(N3CCN(c4ccccc4C)CC3)C2)cc1 (configuration not stated) | -10.9 | 27.1 | -15.2 | -20.5 | -1.3 | 2.1
CC1CC(C)CN(CC(=O)c2ccc(OC(F)F)cc2)C1 (configuration not stated) | 1.7 | 15.6 | -6.4 | -10.1 | -31.1 | 41.8*
CC(C)=CCc1c(O)cc2c(c1O)C(=O)CC(c1ccc(O)cc1)O2 (configuration not stated) | . | -2.7 | 23.2 | 9.8 | 19.2 | 41.9*
COc1cc(C2c3cc4c(cc3CC3COC(=O)C32)OCO4)cc(OC)c1OC (configuration not stated) | . | 5.0 | -9.7 | -10.2 | -12.4 | -0.2
CN1CCN(c2ccc([N+](=O)[O-])c(N/N=C3\CN4CCC3CC4)c2)CC1 | -0.3 | 56.0* | 8.5 | 5.3 | 10.2 | 4.8
C[C@@H]1C(=O)O[C@@H]2[C@H](O)C34[C@@H]5OC(=O)C3(O[C@H]3OC(=O)[C@H](O)C34[C@H](C(C)(C)C)[C@H]5O)[C@@]12O (some centres not stated) | -14.8 | 3.9 | -5.4 | -4.4 | -2.8 | 0.1
CCOC(=O)C1(c2ccccc2)CCN(CCC(=O)Nc2cccc(Br)c2)CC1 | . | . | . | . | 50.1* | 17.2
CCOc1cc(CNCCc2cccc(F)c2)ccc1OC | 7.8 | -3.0 | -21.2 | -21.2 | -14.2 | 21.6
COc1cc(C2c3cc4c(c(O)c3CC3COC(=O)C32)OCO4)cc(OC)c1OC (configuration not stated) | . | . | . | . | 49.6* | 15.4
